# Test results as given in ChEMBL document CHEMBL5214971, “Multiple approaches to repurposing drugs for neuroblastoma” (Bioorg Med Chem, 2022).
# How the values were obtained:
# HT-1080 = assay: Anticancer activity against human HT-1080 cells assessed as reduction in cell viability incubated for 48 hrs by resazurin dye based fluorescence assay; format: functional; conditions: HT-1080, 48 h
# Method in brief: (§1)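 Cells seeded at 1×10^4 cells/well in DMEM/Ham's F12 (1:1, L-glutamine, 15 mM HEPES) with 10% FBS, 37°C, 5% CO2. Compounds in DMSO, 50 μM then two-fold over 8 further dilutions to 0.195 μM; 0.5% DMSO final. 48 h exposure. Resazurin 0.0125 mg/ml final, read 3 h (HT1080) or 8 h (SH-SY5Y, SK-N-AS) at Ex 544/Em 590 nm. Inhibition relative to DMSO control; triplicates, ≥2 experiments.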
# SK-N-AS = assay: Anticancer activity against human SK-N-AS cells assessed as reduction in cell viability incubated for 48 hrs by resazurin dye based fluorescence assay; format: functional; method in brief: as §1
# SH-SY5Y = assay: Anticancer activity against human SH-SY5Y cells assessed as reduction in cell viability incubated for 48 hrs by resazurin dye based fluorescence assay; format: functional; method in brief: as §1
# [1] = Cytotoxicity against human HeLa cells assessed as reduction in cell viability incubated for 48 hrs by CellTiter Glo assay; format: toxicity, cell-based
# [2] = target: Calcium/calmodulin-dependent protein kinase type 1 (Homo sapiens) (UniProt Q14012); assay: Inhibition of CAMK1 (unknown origin) at 1 uM by Adapta assay
# Sequence of Calcium/calmodulin-dependent protein kinase type 1 (Homo sapiens) (Q14012 whole entry, looked up): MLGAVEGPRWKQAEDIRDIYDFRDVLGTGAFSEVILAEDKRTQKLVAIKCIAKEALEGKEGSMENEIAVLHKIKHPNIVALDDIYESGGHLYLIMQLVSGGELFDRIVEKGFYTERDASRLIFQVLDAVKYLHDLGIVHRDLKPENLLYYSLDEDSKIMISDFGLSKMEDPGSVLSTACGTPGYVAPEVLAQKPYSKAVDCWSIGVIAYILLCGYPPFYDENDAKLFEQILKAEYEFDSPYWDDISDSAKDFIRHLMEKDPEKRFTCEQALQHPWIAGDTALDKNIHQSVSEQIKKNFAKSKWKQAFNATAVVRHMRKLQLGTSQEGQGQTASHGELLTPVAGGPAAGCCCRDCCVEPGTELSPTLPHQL
# [3] = Cytotoxicity against African green monkey Vero 76 cells assessed as reduction in cell viability; format: toxicity, cell-based; conditions: African green monkey (Chlorocebus sabaeus)
# [4] = target: Maternal embryonic leucine zipper kinase (Homo sapiens) (UniProt Q14680); assay: Inhibition of MELK (unknown origin) at 1 uM by Adapta assay
# Sequence of Maternal embryonic leucine zipper kinase (Homo sapiens) (Q14680 whole entry, looked up): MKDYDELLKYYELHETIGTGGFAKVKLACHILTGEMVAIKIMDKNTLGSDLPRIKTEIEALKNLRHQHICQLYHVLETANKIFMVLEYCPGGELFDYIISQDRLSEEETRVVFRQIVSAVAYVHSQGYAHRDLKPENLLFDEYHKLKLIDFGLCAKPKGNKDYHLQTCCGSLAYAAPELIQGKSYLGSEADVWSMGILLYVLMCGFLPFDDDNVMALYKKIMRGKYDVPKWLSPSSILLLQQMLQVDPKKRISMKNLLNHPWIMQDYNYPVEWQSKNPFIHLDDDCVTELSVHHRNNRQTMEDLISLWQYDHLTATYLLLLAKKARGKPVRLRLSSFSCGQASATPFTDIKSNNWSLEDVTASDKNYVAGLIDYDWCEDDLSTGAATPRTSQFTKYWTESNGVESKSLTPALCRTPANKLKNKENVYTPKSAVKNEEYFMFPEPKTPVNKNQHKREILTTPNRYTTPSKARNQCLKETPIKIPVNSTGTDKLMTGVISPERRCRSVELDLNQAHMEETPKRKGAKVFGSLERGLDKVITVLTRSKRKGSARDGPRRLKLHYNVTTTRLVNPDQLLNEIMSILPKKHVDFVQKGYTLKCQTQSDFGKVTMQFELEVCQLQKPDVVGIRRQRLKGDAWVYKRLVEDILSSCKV
# [5] = Cytotoxicity against human A549-ACE2 cells expressing ACE2 assessed as reduction in cell viability by CytoTox-Glo assay; format: toxicity, cell-based
# [6] = target: Cathepsin D (Homo sapiens) (UniProt P07339); assay: Inhibition of cathepsin D (unknown origin) using MCA labelled GKPILFFRLK(Dnp)-D-R-NH as substrate at 200 uM preincubated for 15 mins followed by substrate addition and measured after 2 hrs by fluorometer analysis; conditions: time 135.0 min
# Sequence of Cathepsin D (Homo sapiens) (P07339 65-162 limits assumed): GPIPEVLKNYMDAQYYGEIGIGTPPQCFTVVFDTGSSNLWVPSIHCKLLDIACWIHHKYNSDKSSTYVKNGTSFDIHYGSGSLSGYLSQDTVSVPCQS
# Sequence of Cathepsin D (Homo sapiens) (P07339 169-412 limits assumed): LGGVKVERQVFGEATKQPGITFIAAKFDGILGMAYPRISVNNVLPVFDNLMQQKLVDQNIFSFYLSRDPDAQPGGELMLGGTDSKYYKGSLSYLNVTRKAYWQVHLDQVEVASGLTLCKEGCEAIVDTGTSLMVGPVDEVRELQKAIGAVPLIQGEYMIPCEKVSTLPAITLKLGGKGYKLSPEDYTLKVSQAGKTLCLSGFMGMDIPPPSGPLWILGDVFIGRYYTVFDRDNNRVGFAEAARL
SMILES,IC50 (HT-1080) [µM],IC50 (SK-N-AS) [µM],IC50 (SH-SY5Y) [µM],further results
COc1ccc2nc3cc(Cl)ccc3c(Nc3ccc(O)c(CN4CCCC4)c3)c2c1,3.6,3.86,1.2,–
Cc1ccc(S(=O)(=O)/C=C/C#N)cc1,–,1.23,0.85,–
COc1ccc2nc3cc(Cl)ccc3c(Nc3cc(CN4CCCC4)c(O)c(CN4CCCC4)c3)c2c1,13.8,–,9.7,–
COc1ccc2nc3cc(Cl)ccc3c(Nc3cc(CN(C)C)c(O)c(CN(C)C)c3)c2c1,6.09,5.4,3.41,–
C[C@@H](Oc1cc(-c2cnn(C3CCNCC3)c2)cnc1N)c1c(Cl)ccc(F)c1Cl [CRIZOTINIB],–,12.1,0.92,–
CN1CCN(c2ccc(C(=O)Nc3n[nH]c4ccc(Cc5cc(F)cc(F)c5)cc34)c(NC3CCOCC3)c2)CC1 [ENTRECTINIB],–,4.47,1.6,–
COc1ccc2nc3cc(Cl)ccc3c(Nc3cc(CN4CCCC4)c(O)c(CN4CCCC4)c3)c2n1 [PYRONARIDINE],4.23,3.45,1.7,IC50 at 48 h [1]: 3.1 µM; inhibition [2]: 35%; IC50 [3]: 1.3 µM; inhibition [4]: 31%; IC50 [5]: > 10 µM; inhibition [6]: > 50%

# Now from value to compound, other results behind:
IC50 (HT-1080) [µM],IC50 (SK-N-AS) [µM],IC50 (SH-SY5Y) [µM],SMILES,further results
–,6.11,4.71,CCCCCCCCc1ccc(CCC(N)(CO)CO)cc1 [FINGOLIMOD],–
–,2.33,0.87,O=C(Nc1ccc([N+](=O)[O-])cc1Cl)c1cc(Cl)ccc1O [NICLOSAMIDE],–
29,–,8.57,CCN(CC)CCCC(C)Nc1c2ccc(Cl)cc2nc2ccc(OC)cc12 (centres undefined) [QUINACRINE],–
